Assay outcomes from PubChem.
Only some compounds are listed: those with a hit (about 2% of all), similar ones and a draw of the others.
XiGFP reactiv: activators of inactive X chromosome reactivation, primary screen, imaging, XiGFP fibroblasts, GFP high-content imaging, set 2. XiGFP mouse fibroblasts, % GFP-positive cells imaging, 3 d; cells co-treated with 5-aza-dC sensitizer; scaled so ellipticine positive control = 100%. AID 743238, 2013. activation, % at 7.58 µM. actives 0.055% (n = 360,000);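 active means mean normalized replicate activation at least 10% and every replicate at or above 10%; inconclusive means only one of the two criteria met; inactive means mean below 10% and not all replicates reach 10%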;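 further: 0% = median of on-plate neutral control wells and 100% = ellipticine 6 µM median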
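material = 68-5-11 XiGFP fibroblast line | medium = DMEM plus 5-aza-dC sensitizer | schedule = 3 days compound exposure | benchmarks = positive control ellipticine, 6 µM final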
Casp6 inh: human caspase-6 inhibitors, primary screen, biochemical, VEID-R110 fluorescence, single point, set 2; P55212; purified caspase-6, Z-VEID-R110 cleavage fluorescence; inhibition, % at 12.5 µM; actives 0.53% (n = 350,000);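 active means mean inhibition across replicates at least about 35%, with every replicate also reaching that limit, limit read from the data; inconclusive means only one of the two criteria met; inactive means neither criterion met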;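 further: 0% = median of neutral control wells and 100% = no fluorescence left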
Target sequence (P55212 24-179 limits assumed): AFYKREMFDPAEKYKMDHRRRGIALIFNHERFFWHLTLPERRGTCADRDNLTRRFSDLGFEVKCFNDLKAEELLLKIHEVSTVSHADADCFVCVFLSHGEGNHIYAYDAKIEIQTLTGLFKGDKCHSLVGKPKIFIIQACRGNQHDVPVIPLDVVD
Target sequence (P55212 194-293 limits assumed): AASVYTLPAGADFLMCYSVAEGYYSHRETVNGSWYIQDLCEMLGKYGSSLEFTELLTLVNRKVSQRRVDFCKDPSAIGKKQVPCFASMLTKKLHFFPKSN
FN deposit inh: inhibitors of fibronectin matrix deposition, primary screen, AH1F cells, Alexa488-fibronectin fluorescence, plate reader; actives 0.086% (n = 350,000); AH1F fibroblasts, overnight; inhibition, % at 12.6 µM;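 active means mean inhibition across replicates of 30% or more, regardless of how many single replicates reach that level; inconclusive means mean under 30% yet at least half of replicates reach 30%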;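 further: positive control wells lacked labelled fibronectin entirely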
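test system = AH1F fibroblasts assembling fluorescent fibronectin matrix | quantity = 10000 AH1F cells per well | buffer or medium = DMEM plus 2% serum, read in PBS | doses = single dose, pinned | incubation = 1 h cell attachment, overnight exposure to compound and label | detection = fluorescence at 485 nm excitation, 525 nm emission | read-out basis = inhibition from reduced deposited-fibronectin fluorescence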
CaV13 FRET inh: Disruptors of the CACNA1D IQ motif to Ca2+-dependent inactivation inhibitor domain association, primary screening, Förster resonance energy transfer in intact living …. HEK cells, CFP/YFP FRET ICDI-IQ, plate reader, 10 min; percent FRET-ratio fall versus neutral wells. inhibition, % at 12.3 µM. actives 0.098% (n = 340,000);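 active means mean replicate inhibition of at least 30% and at least 1% of replicates passing that level; inconclusive means only one of the two criteria is met; inactive means neither criterion is met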;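 further: 0% = median of the neutral control wells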
DENV2 CPE: inhibitors of DENV2 cytopathic effect, primary screen, cell-based, plate reader, single concentration; DENV2-infected cells, cytopathic effect rescue; CPE inhibition, % at 9.99 µM; actives 1.7% (n = 350,000); in the data active means CPE inhibition above about 20%, passing the limit was not always enough; inconclusive means no clear call, values can overlap the other calls; tested in BHK-21 cells;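 further: 0% = median of neutral control wells and 100% = median of positive control wells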
* hit, by the source's call; u = inconclusive; x = no result shown; ! = repeats disagree.

SMILES	XiGFP reactiv	Casp6 inh	FN deposit inh	CaV13 FRET inh	DENV2 CPE
CCN(CC)c1ccc2cc(C(N)=O)c(=O)oc2c1	x	2	x	33*	-3
C[C@H](CO)N1C[C@H](C)[C@H](CN(C)S(=O)(=O)c2cn(C)cn2)Oc2ccc(NC(=O)c3ccncc3)cc2C1=O	-1	-1	9	x	-10
CCCCCCCCN1C(=O)[C@H](CC(=O)NCC23CC4CC(CC(C4)C2)C3)C[C@@]2(C(=O)OCC)CCCC=C12	0	2	1	-4	20*
C[C@@H]1CCCCO[C@H](CN(C)C(=O)NC2CCCCC2)[C@H](C)CN([C@@H](C)CO)C(=O)c2cc(NC(=O)Nc3ccc(C(F)(F)F)cc3)ccc2O1	0	3	x	x	64*
CCNC(=O)c1cc2c(c(-c3cccc(-c4cncnc4)c3)n1)[C@@H](CCO)N(C(C)=O)C2	0	-4	3	-7	40*!
CCCC#Cc1cnc2c(c1)C(=O)N([C@@H](C)CO)C[C@@H](C)[C@H](CN(C)C(=O)c1ccc3c(c1)OCO3)O2	-1	5	6	x	83*
O=C1c2cccnc2C(=O)N1C1CCCCC1	x	-3	x	-8	7
C[C@@H]1CN([C@@H](C)CO)S(=O)(=O)c2ccc(C#CCC3CCCC3)cc2O[C@H]1CN(C)C	-1	0	23	x	0
CCCCC(=O)Nc1cc([N+](=O)[O-])ccc1Cl	0	1	1	-3	23*
Cn1cnc(S(=O)(=O)N2CC[C@@H]3[C@H]2c2cc(C#Cc4ccccc4)ccc2N[C@@H]3CO)c1	0	0	-14	x	2
Cc1ccc(N(CC(=O)NCc2ccco2)S(=O)(=O)c2ccccc2)cc1	x	x	30*	-3	x
CC(=O)OCCCN(C)CC/C=C1/c2ccccc2CSc2ccccc21	0	-9	-7	-4	43*
Cc1ccc(S(=O)(=O)N2CCN(C(=O)COC(=O)c3ccccc3Cl)CC2)c(C)c1	-1	-7	0	-6	1
CCN(C)C1CN(Cc2cn(Cc3ccc(F)cc3)nn2)S(=O)(=O)C1 (stereo not drawn)	0	-2	-2	-10	46*
COCC(=O)N1C[C@@H]2[C@H](c3ccccc31)[C@H](CO)N2C(=O)Nc1ccccc1Cl	0	0	x	x	27*
NS(=O)(=O)c1cccc(C(=O)NC2CCSc3ccccc32)c1 (stereo not drawn)	0	3	3	-3	9
O=C(O)CCc1ccc(-c2ccccc2)n1CC(=O)O	x	x	7	x	x
C/C=C/c1ccc2c(c1)O[C@H](CN(C)C(=O)Nc1ccc(C(F)(F)F)cc1)[C@H](C)CN([C@@H](C)CO)S2(=O)=O	0	1	13	x	-3
C[C@@H]1CN([C@@H](C)CO)C(=O)c2cc(NC(=O)Nc3ccccc3)ccc2O[C@H]1CN(C)Cc1ccc(C(F)(F)F)cc1	0	3	x	x	21*
C[C@@H]1CN([C@H](C)CO)C(=O)c2cc(-c3ccccc3)cnc2O[C@H]1CN(C)Cc1cccnc1	-1	1	-13	x	-2
COc1ccc(S(=O)(=O)N(C)C[C@H]2Oc3ccc(NS(C)(=O)=O)cc3CC(=O)N([C@@H](C)CO)C[C@@H]2C)cc1	-1	1	x	x	5
COc1ccc(-c2ccc([C@H]3[C@@H](C#N)N(C(=O)C4CC4)[C@@H]3CO)cc2)cc1	0	-5	7	x	56*
CC(C)C#Cc1cnc2c(c1)C(=O)N([C@H](C)CO)C[C@@H](C)[C@H](CN(C)C(=O)Nc1ccccc1)O2	-1	0	-3	x	-3
C[C@H]1CN([C@@H](C)CO)C(=O)Cc2cc(NC(=O)C3CCCCC3)ccc2O[C@H]1CN(C)S(=O)(=O)c1ccc(Cl)cc1	0	-2	x	x	1
O=C1Nc2ccccc2C(=O)N(C2CCCC2)C1C(=O)NC1CC1 (stereo not drawn)	0	0	12	-8	35*
SMILES	XiGFP reactiv	Casp6 inh	FN deposit inh	CaV13 FRET inh	DENV2 CPE
CCOC(=O)c1ccc(NC(=O)c2nc(S(=O)(=O)Cc3ccccc3)ncc2Cl)cc1	0	8	47*	-2	9
Cc1ccc(NC(=O)CN(C)C(=O)Cn2ncc(Cl)c(Cl)c2=O)cc1	2	41*	36*	-17	-2
Cc1noc(C)c1NC(=O)N(C)C[C@@H]1OCCCC[C@@H](C)Oc2ccc(NC(=O)C3CCCCC3)cc2C(=O)N([C@@H](C)CO)C[C@@H]1C	0	-1	x	x	25*
C[C@H](CO)N1C[C@H](C)[C@H](CN(C)S(=O)(=O)c2ccccc2)Oc2ccc(NS(=O)(=O)c3ccc(F)cc3)cc2C1=O	-1	x	x	x	-8
O=C(NCC[C@@H]1CC[C@@H](NS(=O)(=O)c2cccc(F)c2)[C@@H](CO)O1)C1CCOCC1	-1	-1	x	x	6
O=C(Nc1cccc(C(F)(F)F)c1)c1cccc(NS(=O)(=O)c2ccc(O)c(C(=O)O)c2)c1	0	39*	4	-19	8
CCS(=O)(=O)c1ncc(Cl)c(C(=O)Nc2ccc(S(=O)(=O)N3CCC(C)CC3)cc2)n1	0	2	58*	-2	-6
N#C/C(=C/c1ccc(-c2ccccc2)o1)c1nc(-c2cccs2)cs1	77*	1	x	x	7
C[C@@H]1CN([C@H](C)CO)C(=O)c2cccc(NC(=O)Nc3ccccc3)c2O[C@@H]1CN(C)C	0	1	3	x	16
O=C(C[C@H]1CC[C@@H]2[C@H](COC[C@@H](O)CN2S(=O)(=O)c2cccc(Cl)c2)O1)NC1CCC1	0	3	-1	x	-25
CCS(=O)(=O)N1CCCCN2[C@H](C1)[C@H](c1ccc(-c3cccc(C#N)c3)cc1)[C@@H]2CO	0	-2	x	x	-12
C[C@@H]1CN([C@H](C)CO)C(=O)c2cc(Br)cnc2O[C@@H]1CN(C)CC1CCCC1	-1	1	x	x	2
C[C@H]1CN([C@@H](C)CO)C(=O)c2cccc(NC(=O)Nc3ccc4c(c3)OCO4)c2O[C@@H]1CN(C)Cc1ccccc1	0	3	x	x	39*
